This is an account of results in ChEMBL document CHEMBL4819068, “Novel potent bifunctional carboxylesterase inhibitors based on a polyfluoroalkyl-2-imino-1,3-dione scaffold” (Eur J Med Chem, 2021).

Series [1] has as its target T1, Liver carboxylesterase (Sus scrofa, UniProt Q29550).
T1 sequence (Q29550 whole entry): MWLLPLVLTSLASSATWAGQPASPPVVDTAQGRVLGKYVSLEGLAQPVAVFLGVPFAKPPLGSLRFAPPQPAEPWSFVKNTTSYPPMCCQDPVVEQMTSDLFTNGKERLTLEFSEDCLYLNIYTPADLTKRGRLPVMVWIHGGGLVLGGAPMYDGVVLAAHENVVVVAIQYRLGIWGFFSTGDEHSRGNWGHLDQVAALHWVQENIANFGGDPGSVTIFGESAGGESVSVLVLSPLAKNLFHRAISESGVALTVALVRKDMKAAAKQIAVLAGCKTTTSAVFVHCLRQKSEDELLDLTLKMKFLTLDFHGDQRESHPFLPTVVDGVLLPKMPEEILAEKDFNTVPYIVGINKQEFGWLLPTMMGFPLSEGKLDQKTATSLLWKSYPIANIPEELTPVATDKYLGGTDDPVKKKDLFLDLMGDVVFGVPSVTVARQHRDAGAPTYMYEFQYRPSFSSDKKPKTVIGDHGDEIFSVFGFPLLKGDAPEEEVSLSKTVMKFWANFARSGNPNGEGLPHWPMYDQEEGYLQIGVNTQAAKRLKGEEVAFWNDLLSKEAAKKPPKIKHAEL
Description: Inhibition of porcine liver carboxylesterase using 4-NPA as substrate preincubated for 10 mins followed by substrate addition by spectrophotometric analysis. In kind it is tissue-based. The method, boiled down:
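Porcine liver CES, 0.02 unit/mL, in 0.1 M K/Na phosphate pH 8.0, 25 °C; compound in DMSO (2% v/v final) preincubated 10 min, then 1 mM 4-nitrophenyl acetate; 4-nitrophenol read at 405 nm, enzyme-free blanks. Screening at 20 μM in three separate experiments; IC50 from eight concentrations between 10^-12 and 10^-4 M, residual activity relative to inhibitor-free control.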

Series [2] deals with T2, Acetylcholinesterase (Homo sapiens, UniProt P22303). Description: Inhibition of human erythrocyte AChE using acetylthiocholine iodide as substrate preincubated for 10 mins followed by substrate addition by Ellman's method. On the technique in general: DTNB colorimetry detects thiols as they appear.
Series [3] concerns the target T3, Cholinesterase (Equus caballus, UniProt P81908). Description: Inhibition of equine serum BuChE using […] as substrate preincubated for 10 mins followed by substrate addition by Ellman's method.
A short description of series [4]: Antioxidant activity assessed as trolox equivalent of ABTS radical cation scavenging activity incubated for 24 hrs by UV-Vis spectrophotometric analysis. In kind it is functional.
Series [5] is described as follows: Antioxidant activity assessed as decrease in ABTS radical cation scavenging activity incubated for 24 hrs by UV-Vis spectrophotometric analysis. In kind it is functional.
The next series has as its target T4, Liver carboxylesterase 1 (Homo sapiens, UniProt P23141).
T4 sequence (P23141 whole entry): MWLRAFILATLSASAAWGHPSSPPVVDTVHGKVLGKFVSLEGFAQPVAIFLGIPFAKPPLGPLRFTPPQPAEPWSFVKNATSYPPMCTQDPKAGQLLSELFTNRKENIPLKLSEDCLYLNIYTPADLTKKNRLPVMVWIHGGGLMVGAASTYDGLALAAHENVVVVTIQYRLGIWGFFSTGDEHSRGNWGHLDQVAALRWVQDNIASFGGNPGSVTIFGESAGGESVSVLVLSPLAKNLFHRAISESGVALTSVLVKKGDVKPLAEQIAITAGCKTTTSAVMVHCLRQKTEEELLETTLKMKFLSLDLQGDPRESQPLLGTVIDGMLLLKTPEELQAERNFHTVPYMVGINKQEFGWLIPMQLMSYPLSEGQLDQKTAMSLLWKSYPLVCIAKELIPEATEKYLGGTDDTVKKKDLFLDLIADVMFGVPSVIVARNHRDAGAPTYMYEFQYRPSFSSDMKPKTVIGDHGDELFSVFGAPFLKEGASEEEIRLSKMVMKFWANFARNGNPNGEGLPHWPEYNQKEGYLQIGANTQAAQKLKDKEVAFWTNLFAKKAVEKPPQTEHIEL
Description: Inhibition of human recombinant CES1 expressed in baculovirus infected BTI insect cells using 4-NPA as substrate by spectrophotometric analysis. The method, boiled down: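 Recombinant hCES1 (baculovirus/BTI insect cells), 0.02 unit/mL, in 0.1 M K/Na phosphate pH 7.4, 25 °C; compound (DMSO, 2% v/v final) preincubated 10 min, then 1 mM 4-nitrophenyl acetate added; 4-nitrophenol release read at 405 nm against enzyme-free blank. IC50 from eight concentrations (10^-12–10^-4 M) relative to inhibitor-free control.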

Series [6] is described as follows: Cytotoxicity against human FetMSC cells assessed as reduction in cell viability after 72 hrs by MTT assay. It is filed as cell-based. An outline of the steps:
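Human fetal MSC (bone-marrow fibroblast-like, nonimmortalized; ≤10–15 passages) grown in F12/DMEM with 10% FBS, 3 mM L-glutamine, penicillin/streptomycin. Seeded at 6×10^3 cells/well; after 24 h, medium replaced with compound at 100, 250, 500 μM for 72 h; controls 0.1% DMSO. MTT 0.5 mg/ml for 4 h, formazan dissolved in DMSO, read at 570 nm; control = 100%.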

The nature of series [7]: Acute toxicity in ip dosed CD-1 mouse observed for 14 days. In kind it is organism-based. As to conditions: in vivo, time 14 day. An outline of the steps: (§1)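 CD-1 mice given compound intraperitoneally in 2% (w/v) starch mucilage, three animals per dose group; lethality observed over 14 days; procedure based on OECD recommendations.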
Series [8] can be described thus: Acute toxicity in CD-1 mouse assessed as effect on mouse death at 900 mg/kg, ip measured after 14 days. In kind it is organism-based. The note with it: in vivo, 336 h, time 14 day. The method, boiled down:
as §1

Series [9] is described as follows: Acute toxicity in CD-1 mouse assessed as effect on mouse death at 600 mg/kg, ip measured after 14 days. In kind it is organism-based. As to conditions: in vivo, 336 h, time 14 day. An outline of the steps:
as §1

Series [10] deals with T1, Liver carboxylesterase. Description: Competitive inhibition of porcine liver carboxylesterase by double reciprocal Lineweaver-Burk plot analysis. It is filed as tissue-based. The method, boiled down: (§2)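 Porcine liver CES residual activity measured with 3 increasing inhibitor concentrations and 5–6 decreasing 4-nitrophenyl acetate concentrations after 10 min preincubation at 25 °C; parallel inhibitor-free controls. Initial velocities plotted as Lineweaver–Burk double-reciprocal plots to derive mechanism and steady-state inhibition constants; each experiment in triplicate.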

Series [11] has as its target T1, Liver carboxylesterase. Description: Non-competitive inhibition of porcine liver carboxylesterase by double reciprocal Lineweaver-Burk plot analysis. In kind it is tissue-based. As to conditions: pig. An outline of the steps: as §2
Series [12] has as its target T2, Acetylcholinesterase. Description: Competitive inhibition of human erythrocyte AChE by double reciprocal Lineweaver-Burk plot analysis. The method, boiled down:
(§3)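 Residual activity measured with 3 increasing inhibitor concentrations and 5–6 decreasing substrate concentrations (ATCh for AChE, BTCh for BChE), DTNB read-out, 0.1 M K/Na phosphate pH 7.5, 25 °C; 10 min enzyme–inhibitor preincubation before substrate; no-inhibitor parallel control; triplicate; mechanism from Lineweaver-Burk plots.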

Series [13] concerns the target T2, Acetylcholinesterase. Description: Non-competitive inhibition of human erythrocyte AChE by double reciprocal Lineweaver-Burk plot analysis. The method, boiled down:
as §3

For series [14], the target named is T3, Cholinesterase. Description: Competitive inhibition of equine serum BuChE by double reciprocal Lineweaver-Burk plot analysis. An outline of the steps:
as §3

Series [15] has as its target Cholinesterase (Equus caballus) (UniProt P81908). Description: Non-competitive inhibition of equine serum BuChE by double reciprocal Lineweaver-Burk plot analysis. The method, boiled down:
as §3

Each structure is given as a SMILES string. pIC50, pKi: −log10 of the molar value. Where only a bound is given, the exact number is not on record here.

T3 sequence (P81908 whole entry): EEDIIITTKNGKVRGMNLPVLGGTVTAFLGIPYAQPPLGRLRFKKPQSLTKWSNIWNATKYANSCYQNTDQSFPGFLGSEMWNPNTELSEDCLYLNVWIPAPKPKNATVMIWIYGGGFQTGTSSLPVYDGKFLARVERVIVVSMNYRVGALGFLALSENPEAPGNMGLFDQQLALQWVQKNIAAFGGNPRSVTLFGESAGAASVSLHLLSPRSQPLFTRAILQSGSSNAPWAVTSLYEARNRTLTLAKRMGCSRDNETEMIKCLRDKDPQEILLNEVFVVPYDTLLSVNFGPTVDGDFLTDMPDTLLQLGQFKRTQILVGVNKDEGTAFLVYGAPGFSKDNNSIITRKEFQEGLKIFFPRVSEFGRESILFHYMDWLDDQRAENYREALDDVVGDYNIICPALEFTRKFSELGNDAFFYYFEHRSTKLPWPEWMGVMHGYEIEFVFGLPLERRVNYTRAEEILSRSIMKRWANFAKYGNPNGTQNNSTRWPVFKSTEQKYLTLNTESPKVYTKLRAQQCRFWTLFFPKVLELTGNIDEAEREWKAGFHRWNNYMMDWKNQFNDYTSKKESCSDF
T2 sequence (P22303 whole entry): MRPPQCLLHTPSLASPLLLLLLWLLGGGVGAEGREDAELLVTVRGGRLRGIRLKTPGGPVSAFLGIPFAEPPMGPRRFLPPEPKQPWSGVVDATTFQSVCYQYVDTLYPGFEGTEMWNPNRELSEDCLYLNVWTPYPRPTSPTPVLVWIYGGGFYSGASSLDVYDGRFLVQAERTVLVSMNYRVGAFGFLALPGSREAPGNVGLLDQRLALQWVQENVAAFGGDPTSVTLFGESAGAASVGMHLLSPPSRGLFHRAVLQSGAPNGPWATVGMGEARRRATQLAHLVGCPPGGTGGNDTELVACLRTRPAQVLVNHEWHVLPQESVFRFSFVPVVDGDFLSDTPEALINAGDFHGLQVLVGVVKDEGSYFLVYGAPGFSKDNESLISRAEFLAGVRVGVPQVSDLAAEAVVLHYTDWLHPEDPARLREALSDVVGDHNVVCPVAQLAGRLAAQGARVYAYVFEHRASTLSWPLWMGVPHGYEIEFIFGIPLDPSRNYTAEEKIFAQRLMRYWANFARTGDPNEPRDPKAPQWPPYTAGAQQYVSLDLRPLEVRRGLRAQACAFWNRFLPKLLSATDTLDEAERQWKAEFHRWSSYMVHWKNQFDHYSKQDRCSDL
Cholinesterase (Equus caballus), sequence (P81908 whole entry): as the sequence (P81908 whole entry) above

A word on the pIC50: it is the IC50 on a negative log10 scale, so that one unit is a factor of ten. Usually LD50 stands for the dose at which mortality reaches 50%. On to `CCOC(=O)/C(=N\Nc1ccc(C)cc1)C(=O)C(F)(F)F`, for which the pIC50 on Liver carboxylesterase [1] is 8.13; against Acetylcholinesterase [2], 5.14; at Cholinesterase [3], 5.08; in series [5], 4.67; at Liver carboxylesterase 1, 8.53; in [6], < 3.30. Further, the Activity in series [4] was 0.95; in series [8] it was “Non-Toxic”. Besides, the LD50 at 336 h in series [7] was determined as 900 mg/kg.

Turning to `CCOC(=O)/C(=N\Nc1ccccc1)C(=O)C(F)(F)F`, the pIC50 was 8.21 at Liver carboxylesterase [1]; 5.49 against Acetylcholinesterase [2]; 5.07 against Cholinesterase [3]; 4.57 in [5]; 8.21 at Liver carboxylesterase 1; < 3.30 in [6]. The figures for the Activity in series [4] and in series [9] were 0.8 and “Non-Toxic”, respectively. In series [7], this compound came in with an LD50 at 336 h of 600 mg/kg.

The pKi is −log10 of the Ki, conventionally taken in molar units. A lower pKi goes with a high Ki. As to `COC(=O)/C(=N\Nc1ccc(C)cc1)C(=O)C(F)(F)F`, the negative logarithm of the IC50 (pIC50) against Liver carboxylesterase [1] was 7.56; against Acetylcholinesterase [2] it was 4.55; against Cholinesterase [3], 4.48; in series [5], 4.67; on Liver carboxylesterase 1, 7.79. Further, in series [4], the Activity worked out at 0.98. The pKi at Liver carboxylesterase [10] is 7.85; at Acetylcholinesterase [12], 5.00; at Cholinesterase [14], 4.53. Besides, the alphaKi on Liver carboxylesterase [11] was 82.2 nM; at Acetylcholinesterase [13], 139 µM; in series [15], 72.7 µM.
